The values that follow come from ChEMBL document CHEMBL1955718, “Discovery of new orally effective analgesic and anti-inflammatory hybrid furoxanyl N-acylhydrazone derivatives” (Bioorg Med Chem, 2012).

Data set [1] deals with HT-29. In words: Inhibition of NF-kappaB activation expressed in human HT-29 cells assessed as inhibition of TNFalpha-stimulated IL8 release at 100 uM after 24 hrs by flow cytometric analysis relative to control. Type of data set: cell-based. The method in brief:
(§1)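 Reporter HT-29-NF-κB-hrGFP cells pretreated 2 h with compound (DMSO <0.5%) at the highest concentration with 100% survival, then stimulated with TNF-α (3 ng/mL final) for 18–24 h at 37 °C. IL-8 in clarified supernatant measured by flow cytometric bead assay (500 events). Expressed as % of TNF-α/DMSO control ± SD; thalidomide as reference.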

Data set [2] deals with Salmonella typhimurium. Kind of data set: Induction of mutagenesis in Salmonella Typhimurium TA98 assessed as number of revertants at 4 to 350 ug/plate in absence of mouse liver S9 fraction. Type of data set: toxicity, organism-based. The conditions noted are these: salmonella enterica subsp. enterica serovar typhimurium. The method in brief:
(§2)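 S. typhimurium TA98, plate incorporation on minimal glucose (Vogel-Bonner) agar. Compounds were in DMSO, dosed in triplicate with a top non-toxic dose of 250 or 350 µg/plate. Runs were without S9 (positive control 4-nitro-o-phenylenediamine, 20 µg/plate) or with 500 µL Aroclor-induced mouse liver S9 (positive control 2-aminofluorene, 10 µg/plate), plus a DMSO control. Revertants were counted manually; mutagenic means ≥2-fold spontaneous revertants at two consecutive doses.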

The test system of the next data set is Mus musculus. In words: Analgesic activity in albino mouse assessed as inhibition of acetic acid-induced abdominal constriction at 100 umol/kg, po administered 1 hr before acetic acid challenge measured after 60 mins relative to control. In kind it is functional. The conditions noted are these: Abdomen. The method in brief: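 Albino mice of both sexes (18–23 g) were dosed orally as a suspension in 5% arabic gum in saline, with vehicle controls. After 1 h they received 0.6% acetic acid ip (0.1 mL/10 g). Constrictions were counted for 20 min starting 10 min after injection. Data are % inhibition vs vehicle, mean ± SEM, Student t-test.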

The test system of data set [3] is Rattus norvegicus. Kind of data set: Antihyperalgesic activity against carrageenan-induced thermal hyperalgesia in Wistar rat assessed as latency of withdrawal response at 100 umol/kg, po administered 1 hr before carrageenan challenge measured after 30 to 240 mins by hot plate test. Type of data set: functional, organism-based. The procedure, abridged: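 Wistar rats of both sexes (150–200 g) dosed orally at 100 µmol/kg as suspension in 5% arabic gum in saline, vehicle controls. After 1 h, 1% carrageenan (1 mg/paw) or saline injected subplantar. Left hind paw withdrawal latency on hot plate at 51 ± 0.1 °C read at 0–240 min, 20 s cut-off. Δ latency = time-0 latency minus later latency; mean ± SEM, n = 8–10; Student t-test.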

Data set [4] has as its system Salmonella typhimurium. Kind of data set: Induction of mutagenesis in Salmonella Typhimurium TA98 assessed as number of revertants at 4 to 350 ug/plate in presence of mouse liver S9 fraction. In kind it is toxicity, organism-based. The conditions noted are these: salmonella enterica subsp. enterica serovar typhimurium. The procedure, abridged:
as §2

Data set [5] has as its system HT-29. Kind of data set: Inhibition of TNF-alpha-induced NFkappaB activation expressed in human HT-29 cells coexpressing hrGFP at 50 uM after 24 hrs by propidium iodide staining-based flow cytometric analysis relative to control. In kind it is cell-based. The method in brief: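 HT-29 cells stably expressing NF-κB-driven hrGFP given compound (DMSO <0.5%) for 2 h at the maximum non-cytotoxic concentration, then TNF-α at 3 ng/mL final for 18–24 h. Cells trypsinised and stained with propidium iodide; 5000 events gated on FSC/SSC. The %GFP-positive among PI-excluding live cells is normalised to TNF-α/DMSO control, ± SD.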

Data set [6] has as its system Salmonella typhimurium. In words: Induction of mutagenesis in Salmonella Typhimurium TA98 assessed as number of revertants at 6 to 500 ug/plate in presence of mouse liver S9 fraction. In kind it is toxicity, organism-based. The conditions noted are these: salmonella enterica subsp. enterica serovar typhimurium.
Data set [7] deals with Rattus norvegicus. In words: Antihyperalgesic activity against carrageenan-induced thermal hyperalgesia in Wistar rat assessed as latency of withdrawal response at 100 umol/kg, po administered 1 hr before carrageenan challenge measured after 3 hrs by hot plate test. In kind it is functional. The method in brief:
(§3)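 Wistar rats of both sexes (150–200 g) were dosed orally as a suspension in 5% arabic gum in saline, with vehicle controls. After 1 h, 0.1 mL 1% carrageenan (1 mg/paw) or saline was injected subplantar into the hind paws. Left hind paw withdrawal latency was read on a 51 °C hot plate at 0–240 min (cut-off 20 s). Δlatency = time-0 minus later latency; mean ± SEM, n = 8–10; t-test.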

Data set [8] relates to Salmonella typhimurium. In words: Induction of mutagenesis in Salmonella Typhimurium TA98 assessed as number of revertants at 6 to 500 ug/plate in absence of mouse liver S9 fraction. In kind it is toxicity, organism-based. Conditions: salmonella enterica subsp. enterica serovar typhimurium.
Data set [9] in a line: Induction of NO release in 0.1 M Tris-HCl and 0.1 mM DTPA at pH 7.4 measured for 20 mins in presence of cysteine. Type of data set: physicochemical. Conditions: buffer, pH 7.4, 20 min. The procedure, abridged:
(§4)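 Electrochemical NO detection with an ISO-NOP sensor. Compounds in DMSO added to 0.1 M Tris-HCl, 0.1 mM DTPA at pH 7.4 or 8.3. Cysteine (300 or 100 µM) added and NO recorded for 20 min at 25 or 37 °C; compound:Cys ratio 1:1 at 25 °C, with 3:1 and 37 °C runs also made.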

Data set [10] relates to HT-29. In words: Inhibition of NF-kappaB activation expressed in human HT-29 cells assessed as inhibition of TNFalpha-stimulated IL8 release at 50 uM after 24 hrs by flow cytometric analysis relative to control. Type of data set: cell-based. The procedure, abridged:
as §1

Data set [11] can be described thus: Induction of NO release in 0.1 M Tris-HCl and 0.1 mM DTPA at pH 8.3 measured for 20 mins in presence of cysteine. The conditions noted are these: buffer, pH 8.3, 20 min. In kind it is physicochemical. The method in brief: as §4
The test system of data set [12] is Rattus norvegicus. Kind of data set: Antihyperalgesic activity against carrageenan-induced thermal hyperalgesia in Wistar rat assessed as latency of withdrawal response at 100 umol/kg, po administered 1 hr before carrageenan challenge measured after 1 hr by hot plate test. Type of data set: functional. The method in brief:
as §3

A short description of data set [13]: Inhibition of soybean lipoxygenase using arachidonic acid as substrate. More on the design: species or system Glycine max. The procedure, abridged:
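Soybean 15-lipoxygenase kit assay, arachidonic acid substrate, H2O2 as lipoxygenating agent in 0.1 M Tris-HCl pH 7.4. Single-point screen at 50 µM. IC50 found by varying concentration over 10–100 µM. Quercetin at 4 µM as positive control; duplicate means; Student t-test.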

Data set [14] has as its system Salmonella typhimurium. Kind of data set: Induction of mutagenesis in Salmonella Typhimurium TA98 assessed as number of revertants at 3.1 to 250 ug/plate in absence of mouse liver S9 fraction. Type of data set: toxicity, organism-based. Conditions: salmonella enterica subsp. enterica serovar typhimurium. The method in brief: as §2
The test system of data set [15] is HT-29. In words: Inhibition of NF-kappaB activation expressed in human HT-29 cells assessed as inhibition of TNFalpha-stimulated IL8 release at 400 uM after 24 hrs by flow cytometric analysis relative to Thal. Type of data set: cell-based. The method in brief:
as §1

Data set [16] concerns Salmonella typhimurium. In words: Induction of mutagenesis in Salmonella Typhimurium TA98 assessed as number of revertants at 3.1 to 250 ug/plate in presence of mouse liver S9 fraction. Type of data set: toxicity, organism-based. The conditions noted are these: salmonella enterica subsp. enterica serovar typhimurium. The procedure, abridged: as §2

SMILES strings stand for the structures. The source made the active and inactive calls. Some results are limits rather than exact numbers.

On to `Cc1c(C(=O)N/N=C/c2ccc(N(C)C)cc2)no[n+]1[O-]`, for which the inhibition with HT-29 [1] came out at 98%. The Activity entry in the data set with Salmonella typhimurium [2] and with Salmonella typhimurium [4] was “Non-toxic” throughout. In the data set with Mus musculus, the inhibition in vivo at 100 µmol/kg turned out to be 22%. The result in the data set with Rattus norvegicus [3] was inactive.
With `Cc1[nH]cnc1C(=O)N/N=C/c1ccc2no[n+]([O-])c2c1`, in the data set on HT-29 [5], the NF-kappaB activation (% of TNF-alpha control) was 71%. Moreover, the Activity entry was “Non-toxic” in the data set on Salmonella typhimurium [6], “Toxic” in the data set on Salmonella typhimurium [8], 0 nM/min in data set [9] and 0 nM/min in data set [11]. In addition, the inhibition in vivo at 100 µmol/kg in the data set with Rattus norvegicus [7] came to 14%. In addition, in the data set on HT-29 [10], the inhibition was found to be 51%.
Consider `O=C(N/N=C/c1c(-c2ccccc2)no[n+]1[O-])c1ccc2c(c1)OCO2`, for which the inhibition in vivo at 100 µmol/kg in the data set on Rattus norvegicus [12] came to 14%. For the same compound, the IC50 in data set [13] is more than 100 µM. Besides, in the data set on HT-29 [1], the inhibition amounted to 4%. Further, the Activity entry in the data set with Salmonella typhimurium [14] was “Non-toxic”; in data set [9], 0 nM/min; in data set [11], 0.39 nM/min; in the data set with Salmonella typhimurium [16], “Non-toxic”. Further, the fold change (FC) in the data set with HT-29 [15] is 16.
